A selection: hits, their analogues and other compounds. The true share with any hit is near 2.9%.
Runt-SMMHC FRET: blocks binding of human RUNX1 Runt domain to CBFb-SMMHC; Q01196+Q13951; AID 1434; 220,000 compounds, 0.74% hits; Cerulean-Runt/Venus-CBFb-SMMHC FRET ratio 530/480, 1 h; inhibition, % at 20 µM;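 active = mean inhibition across duplicate retests at 20 µM reaching about 50%, limit read from the data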;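 also: 0% = DMSO wells and 100% = wells with excess untagged CBFb-SMMHC; inhibitors lower the FRET ratio by blocking Runt binding to CBFb-SMMHC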
Target sequence (Q01196 whole entry, looked up, the tested form may be a part): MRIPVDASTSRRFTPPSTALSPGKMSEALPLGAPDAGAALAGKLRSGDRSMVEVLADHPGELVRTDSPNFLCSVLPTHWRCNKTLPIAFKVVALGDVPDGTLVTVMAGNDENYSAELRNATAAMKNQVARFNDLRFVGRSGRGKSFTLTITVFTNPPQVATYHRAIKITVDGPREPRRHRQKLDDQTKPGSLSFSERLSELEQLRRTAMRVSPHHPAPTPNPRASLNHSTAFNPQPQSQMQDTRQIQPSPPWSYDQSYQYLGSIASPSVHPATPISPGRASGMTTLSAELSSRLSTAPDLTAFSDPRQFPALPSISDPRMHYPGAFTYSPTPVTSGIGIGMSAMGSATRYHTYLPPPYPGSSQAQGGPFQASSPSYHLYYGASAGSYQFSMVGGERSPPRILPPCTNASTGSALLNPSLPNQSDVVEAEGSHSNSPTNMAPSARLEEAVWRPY
Target sequence (Q13951 whole entry, looked up, the tested form may be a part): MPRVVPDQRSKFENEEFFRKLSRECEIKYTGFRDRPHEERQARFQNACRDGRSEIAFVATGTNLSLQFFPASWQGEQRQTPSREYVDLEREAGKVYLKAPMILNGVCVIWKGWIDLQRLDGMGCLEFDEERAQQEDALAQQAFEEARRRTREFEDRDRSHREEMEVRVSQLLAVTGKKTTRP
Runt-CBFb FRET: blocks binding of human RUNX1 Runt domain to CBFb; 220,000 compounds, 0.46% hits; Q01196+Q13951; inhibition, % at 20 µM; AID 1496; Cerulean-Runt/Venus-CBFb FRET ratio 530/480, 1 h;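 active = inhibition over about 50% at 20 µM in the single-dose screen, limit read from the data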;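 also: 0% = DMSO wells and 100% = excess unlabeled CBFb competitor control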
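Assay system: Cerulean-Runt domain fusion protein, energy donor; Signal: fluorescence energy transfer, 422 nm excitation, 530/480 nm emission; Timing: 1 h compound exposure, room temperature; Control set: unlabeled CBFb; Medium: Tris buffer pH 7.5 with salts and BSA; Compound: single test concentration of 20 µM, 1% DMSO final; Probe or stimulus: Venus-CBFb 100 nM.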
KLK7 zymogen act: activates the human kallikrein-7 zymogen. 370,000 compounds, 0.9% hits. P49862. activation, % at 7 µM. purified proKLK7, EDANS-DABCYL substrate fluorescence; 100% is mature enzyme control, 0% vehicle;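 active = activation above the mean of all tested compounds plus 3 SD, computed per campaign excluding outliers beyond control limits, cut at about 13% in these data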
AI-2 QS mod: modulates the Vibrio harveyi AI-2 quorum sensing system. Vibrio harveyi JMH597 AI-2 luminescence/OD600 ratio, 9 h; stronger effect = lower value; strain lacks LuxN and CqsS sensors; 0 = neutral-control median. activity change, % at 7.5 µM. 300,000 compounds, 0.4% hits; in the data active = activity change below about -75%, passing the limit was not always enough; inconclusive = no clear call, values can overlap the other calls;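 also: luminescence divided by OD600 gain over 9 h not by final OD600 alone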
Wee1 stabilizer: inhibitors of human Wee1 degradation | AID 1321 | HeLa Luc-Wee1K328M stability, luciferase luminescence; 100% = proteasome inhibitor MG132 effect | 220,000 compounds, 1.2% hits | reporter increase, % at 5 µM | P30291;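 active = activation above the mean of all tested compounds plus 3 SD, set per screening run, cut at about 8.8% in these data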;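 also: cells exposed to compound for 20 h before luminescence read; 0% = DMSO alone and 100% = MG132 at 30 µM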
RanGTP-Imp inh: inhibitors of RanGTP-importin-beta interaction, primary screen, biochemical, FRET, CFP-Ran, YFP-importin-beta, homogeneous; 300,000 compounds, 1.1% hits; inhibition, % (test concentration not listed); AID 2216; cell-free CFP-Ran/YFP-importin-beta FRET ratio;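 active = more than half of the replicate wells show a fall in the fluorescence ratio signal beyond about 16%, limit read from the data, passing the limit was not always enough; inconclusive = exactly half of the replicate wells pass the set limit; inactive = fewer than half of replicates pass the limit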;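 also: 0% = DMSO wells and 100% = Ran loaded with GDP instead of GTP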
JMH597 growth rt: retest: inhibitors of Vibrio harveyi JMH597 growth | OD600 absorbance, 9 h; lacks LuxN and CqsS sensors | shares compounds with AI-2 QS mod | 750 compounds, 1% hits | growth inhibition, % at 7.5 µM | AID 2726;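 active = every replicate shows growth inhibition above 50%; inconclusive = at least half, but not all, replicates pass that cutoff; inactive = fewer than half of replicates pass it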
BB721 lum counter: retest counter-screen: BB721 constitutive quorum sensing luminescence decrease; 750 compounds, 95% hits; AID 2727; Vibrio harveyi BB721 luminescence, 9 h; shares compounds with AI-2 QS mod; inhibition, % at 7.5 µM;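 active = inhibition above about 80% in every replicate, not just on average, limit read from the data; inconclusive = at least half of replicates past the limit, but not all; inactive = fewer than half of replicates past the limit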
BB721 growth rt: retest: blocks Vibrio harveyi BB721 growth; 750 compounds, 3% hits; OD600 absorbance, 9 h; growth inhibition, % at 7.5 µM; shares compounds with AI-2 QS mod;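 active = every replicate shows growth inhibition above 50%; inconclusive = at least half but not all replicates above 50% inhibition; inactive = under half of replicates above 50% inhibition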
AI-2 QS JMH597: Vibrio harveyi AI-2 signaling luminescence modulation – JMH597 strain, confirmation; inhibition, % at 7.5 µM; 750 compounds, 97% hits; AID 2736; Vibrio harveyi JMH597 AI-2 quorum sensing luminescence, 9 h; luxN and CqsS knockout, AI-2 only; shares compounds with AI-2 QS mod;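 active = every replicate shows more than 75% inhibition of signal versus neutral control wells; inconclusive = half to three quarters of replicates exceed 75% inhibition; inactive = fewer than half of replicates exceed 75% inhibition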
An asterisk follows results filed as active; u = inconclusive; x = not tested or not shown.

SMILES	Runt-SMMHC FRET	Runt-CBFb FRET	KLK7 zymogen act	AI-2 QS mod	Wee1 stabilizer	RanGTP-Imp inh	JMH597 growth rt	BB721 lum counter	BB721 growth rt	AI-2 QS JMH597
CCOC(=O)c1cccc(NC(=S)NCc2ccc(C)cc2)c1	-1	0	0	-85*	-1	-4	-10	89*	1	91*
Cc1cc(NC(=O)CN2C(=O)c3ccccc3C2=O)no1	-5	0	0	u	-1	1	-2	84*	-5	87*
COc1ccc(S(=O)(=O)n2cccc2)cc1	x	x	0	u	x	-4	24	96*	-24	99*
COc1cc(/C=N\NC(=O)Cn2nnc3ccccc32)cc(OC)c1OC	0	1	0	-87*	0	5	-3	93*	-34	96*
Cc1ccccc1CN1CCN(S(=O)(=O)c2ccc(F)cc2)CC1	-1	-1	0	-14	-1	0	x	x	x	x
Cc1c(Br)c(C(=O)NNC(=O)c2ccc(C(C)(C)C)cc2)nn1C	0	-1	0	-88*	-1	-4	12	96*	23	97*
O=C(COC(=O)Cc1ccc2c(c1)OCCO2)Nc1ccc(S(=O)(=O)N2CCCC2)cc1	7	1	0	-92*	1	1	57	96*	-35	97*
N#Cc1c(-c2ccco2)cc(C2CC2)nc1N	8	0	-5	12	-2	0	x	x	x	x
O=C(COC(=O)C1COc2ccccc2O1)Nc1cccc(F)c1 (configuration not stated)	x	x	0	x	x	x	x	x	x	x
CC(C)c1ccc(NC(=O)C2CSC3(C)CCC(=O)N23)cc1 (configuration not stated)	x	x	0	-91*	x	4	3	93*	1	96*
O=C(CN1C(=O)c2ccccc2C1=O)Nc1cccc(S(=O)(=O)Nc2ccccc2Cl)c1	-4	-1	0	-83*	-2	2	35	90*	41	93*
CC(=O)c1cccc(OCc2cc(C(=O)N(C)Cc3cnccn3)no2)c1	x	x	0	u	x	0	21	92*	15	95*
CC(C)COc1ccc(/C(=N/O)c2ccccc2)cc1	2	-1	0	-85*	-2	u	20	94*	27	95*
O=C(Cc1ccccc1F)Nc1cc(Cl)ccc1N1CCCC1	x	x	0	17	x	-5	x	x	x	x
O=S(=O)(c1cccs1)N1CCN(CC(O)COc2cccc(Br)c2)CC1 (configuration not stated)	2	-2	0	-82*	-2	0	-1	88*	-9	93*
Cc1ccc(CNC(=O)/C=C/c2cccs2)cc1	0	-1	0	-96*	-2	4	0	99*	-10	99*
Cc1cccc(CSc2nnc(-c3ccco3)o2)c1	-10	-1	-1	-91*	5	-2	-3	97*	-10	98*
CCCCNC(=O)COC(=O)c1ccc(NS(=O)(=O)c2ccc3c(c2)OCCO3)cc1	-3	-1	-1	-92*	6	3	15	98*	-14	99*
COc1ccc(NC(=O)C2CSC(C)(C)N2C=O)cc1 (configuration not stated)	-5	1	0	-89*	1	-2	12	96*	1	97*
O=C(O)c1ccc(N/N=C/c2ccc(-c3ccccc3)cc2)cc1	11	3	-2	-20	-1	5	x	x	x	x
Cn1c(C(=O)NCCc2c[nH]c3ccccc23)cc2sccc21	-1	0	0	u	0	-2	-20	93*	-17	94*
O=C(CSc1nnc(NC(=O)Cc2ccccc2)s1)NCc1ccco1	2	2	0	4	3	2	x	x	x	x
Cc1cc(NS(=O)(=O)c2ccc(C(C)C)cc2)no1	x	x	0	-86*	x	4	39	87*	3	100*
COc1ccc(NC(=O)CN2CCC(NC(=O)c3ccc(OC)cc3)CC2)cc1	x	x	0	0	x	3	x	x	x	x
CCc1ccc(NC(=O)CC2C(=O)NCCN2C(=O)c2ccc(F)cc2)cc1 (configuration not stated)	x	x	0	12	x	4	x	x	x	x
SMILES	Runt-SMMHC FRET	Runt-CBFb FRET	KLK7 zymogen act	AI-2 QS mod	Wee1 stabilizer	RanGTP-Imp inh	JMH597 growth rt	BB721 lum counter	BB721 growth rt	AI-2 QS JMH597
O=C(CNC(=O)c1cccs1)N/N=C/c1ccc(Cl)cc1	x	x	0	-87*	x	6	-3	96*	9	96*
O=C(c1ccco1)N1CCN(C(=O)c2cc3ccccc3oc2=O)CC1	x	x	0	18	x	1	x	x	x	x
COc1ccc(CNC(=O)NC2CCCCC2)cc1	1	-4	0	-87*	-2	1	12	92*	13	95*
C(=N\c1ncnc2sccc12)/NOCc1ccccc1	-13	-1	0	-95*	-2	-1	-11	98*	-24	98*
COc1ccc(C2(C)NC(=O)N(CC(=O)Nc3ccc(S(=O)(=O)N4CCCC4)cc3)C2=O)cc1 (configuration not stated)	1	0	1	-90*	6	3	-31	89*	-11	94*
C=CCc1c(C)nc(-c2ccccc2)nc1N/N=C/c1ccncc1	-1	-2	1	26	2	1	x	x	x	x
COC(=O)C1=CN(Cc2ccc(F)cc2)C=C(C(=O)OC)C1c1ccc(O)c(OC)c1	x	x	0	4	x	10	x	x	x	x
CCCCCCCCCCCCN1[C@@H](CC(=O)OC)c2cc(F)ccc2S1(=O)=O	x	x	0	38	x	7	x	x	x	x
O=C(N/N=C/c1ccc(F)cc1)c1cc[n+]([O-])cc1	x	x	0	5	x	-3	x	x	x	x
Cc1ccc(NC(=O)C2CCN(S(=O)(=O)c3cnc[nH]3)CC2)nc1	1	1	1	25	-2	-1	x	x	x	x
COc1ccc(CNC(=O)Nc2cc(C)cc(C)c2)cc1	-3	1	1	u	0	2	7	96*	-6	97*
O=C(Cc1ccc(Cl)cc1)N/N=C/c1cccs1	-1	1	-1	u	0	-3	25	89*	18	90*
CC(CCN1CCC(C(O)(c2ccccc2)c2ccccc2)CC1)Oc1cccc(C(F)(F)F)c1 (configuration not stated)	x	x	1	x	x	x	x	x	x	x

Assay outcomes from PubChem BioAssay.
